The values that follow come from ChEMBL document CHEMBL4359864, “The synthesis and in vitro biological evaluation of novel fluorinated tetrahydrobenzo[j]phenanthridine-7,12-diones against Mycobacterium tuberculosis” (Eur J Med Chem, 2019).

For orientation: pIC50 means the negative decadic logarithm of the IC50, by convention in mol/L. High values mean a small IC50, low ones a large IC50. One may read the CC50 as the concentration at which the toxic effect on the cells reaches its halfway point. The term MIC90 denotes the lowest concentration that inhibits either 90% of growth or 90% of the strains tested, depending on the study. Read a high MIC90 as lower susceptibility.

The structures appear in SMILES notation. pIC50: −log10 of the molar value. Values after ≈ are worked out from the molar mass of the structure shown.

The target of data set [1] is T1, UGT (Homo sapiens, UniProt O60656+O75310+O75795+P06133+P0DTE4+P0DTE5+P16662+P19224+P22309+P22310+P35503+P35504+P36537+P54855+Q6UWM9+Q9BY64+Q9HAW7+Q9HAW8+Q9HAW9). Description: Microsomal stability in human liver microsomes assessed as UGT-mediated metabolism by measuring compound remaining at 5 uM and measured for 30 mins in presence of UDPGA by UPLC-MS/MS analysis (reference value: 100%). It is filed as ADME. As to conditions: read-out: Stability. A digest of the protocol: (§1)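 Compound at 5 µM with 0.5 mg/mL liver microsomes in PBS. Phase I was started with 1 mM NADPH; phase II used 2 mM UDPGA. Diclofenac served as reference. Samples taken at 0, 15, 30 and 60 min were quenched in ice-cold acetonitrile, centrifuged at 4°C and analysed by LC-MS. Mean of at least two replicates ± SD.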

Data set [2] concerns UGT. Kind of data set: Microsomal stability in mouse liver microsomes assessed as UGT-mediated metabolism by measuring compound remaining at 5 uM and measured for 15 mins in presence of UDPGA by UPLC-MS/MS analysis (reference value: 100%). Particulars: read-out: Stability. The class given is ADME. A digest of the protocol: as §1
Background: Microsomes from liver hold many membrane-bound enzymes, among them those of drug oxidation.

Data set [3] deals with Pseudomonas aeruginosa. Description: Antibacterial activity against Pseudomonas aeruginosa ATCC 9027 incubated for 24 hrs by resazurin dye based fluorimetric assay. The class given is functional, organism-based. Particulars: ATCC 9027, 24 h. In short, it runs like this:
(§2)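 Resazurin microtiter assay: compounds from 10 mM DMSO stock, twofold serial dilutions from 64 µM final in growth medium, in triplicate. Inoculum from frozen glycerol stocks. Exposure 24 h, or 7 days for Mtb H37Ra (7H9 + 0.5% glycerol + 10% OADC). Then 0.01% resazurin was added and plates were incubated at 37°C until pink. Fluorescence read at ex 550/em 590 nm; mean of triplicates.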
For orientation: Resazurin is reduced to fluorescent resorufin, in cell work by metabolically active cells.

Data set [4] deals with T1, UGT. Kind of data set: Microsomal stability in human liver microsomes assessed as UGT-mediated metabolism by measuring compound remaining at 5 uM and measured for 15 mins in presence of UDPGA by UPLC-MS/MS analysis (reference value: 100%). It is filed as ADME. As to conditions: read-out: Stability. A digest of the protocol:
as §1

A short description of data set [5]: Genotoxicity in Salmonella typhimurium TA104 harboring with pr1 assessed as S/N ratio at 1 to 100 uM measured for 4 hrs with 5 mins interval by luminescence based assay. It is filed as toxicity. Particulars: salmonella enterica subsp. enterica serovar typhimurium. In short, it runs like this:
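VITOTOX test. Genox (recN2-4) and Cytox (pr1) S. typhimurium TA104 strains were diluted 250-fold and grown in 869 medium for 16 h at 36°C with shaking, then diluted 10-fold and grown 1 h more. Compounds tested at 1, 10 and 100 µM, with or without rat liver S9-mix. Luminescence read for 4 h at 5-min intervals. S/N thresholds: Genox >1.5 genotoxic; Cytox <0.8 toxic, >1.5 luminescence artefact.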

Data set [6] can be described thus: Cytotoxicity against mouse J774A.1 cells assessed as reduction in cell viability incubated for 24 hrs by neutral red uptake assay. It is filed as cell-based, J774.A1. A digest of the protocol: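 J774A.1 cells in DMEM + 10% iFCS, 37°C, 5% CO2, seeded at 40.000 cells/well and left overnight. Twofold dilutions from 128 µM final; 24 h exposure. Neutral red uptake for 3 h, dye extracted with 1:1 ethanol/acetic acid, OD read at 530 nm (reference 620 nm). CC50 = 50% reduction in uptake; mean of triplicates.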

In data set [7] the target is CYP450 (Homo sapiens, UniProt P04798+P05177+P05181+P08684+P10632+P10635+P11509+P11712+P13584+P20813+P20815+P20853+P24462+P24903+P33260+P33261+P51589+P78329+P98187+Q02928+Q08477+Q16678+Q16696+Q5TCH4+Q6VVX0+Q7Z449+Q8TAV3+Q96SQ9+Q9HB55). Description: Microsomal stability in human liver microsomes assessed as CYP450-mediated metabolism by measuring compound remaining at 5 uM and measured for 30 mins in presence of NADPH by UPLC-MS/MS analysis (reference value: 100%). The class given is ADME. As to conditions: read-out: Stability. A digest of the protocol:
as §1

A short description of data set [8]: Antimycobacterial activity against Mycobacterium avium subsp. avium ATCC 25291 by resazurin dye based fluorimetric assay. It is filed as functional. A digest of the protocol:
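Resazurin microtiter method as for the bacterial panel. Mycobacteria grown in 7H9 with 10% OADC and 0.5% glycerol; for BCG, 0.05% Tween 80 replaced the glycerol. Cultures were sonicated and needle-passed to single cells. Incubation at 37°C, or 32°C for M. marinum. Fluorescence read at ex 550/em 590 nm; mean of triplicates.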

In data set [9] the test system is Mycobacterium tuberculosis. Kind of data set: Antimycobacterial activity against Mycobacterium tuberculosis H37Ra lux incubated for 7 days by luminometric assay. As to conditions: 168 h. It is filed as functional, organism-based. A digest of the protocol:
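Twofold serial dilutions in 7H9/OADC/glycerol, in triplicate, inoculated with a suspension of 10.000 RLU per mL. After 7 days, n-decanal (1% v/v in ethanol) was added and luminescence read. IC50 and MIC (90% growth reduction) were derived from the mean of triplicates.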

Data set [10] deals with CYP450. Description: Microsomal stability in mouse liver microsomes assessed as CYP450-mediated metabolism by measuring compound remaining at 5 uM and measured for 60 mins in presence of NADPH by UPLC-MS/MS analysis (reference value: 100%). It is filed as ADME. Particulars: read-out: Stability. In short, it runs like this: as §1
Data set [11] deals with Klebsiella pneumoniae. Kind of data set: Antibacterial activity against Klebsiella pneumoniae ATCC 13883 incubated for 24 hrs by resazurin dye based fluorimetric assay. It is filed as functional, organism-based. As to conditions: ATCC 13883, 24 h. A digest of the protocol: as §2
Data set [12] deals with Mycobacterium tuberculosis. Kind of data set: Induction of ROS generation in Mycobacterium tuberculosis H37Ra ATCC 25177 assessed as increase in superoxide radicals incubated with CMH probe for 50 mins followed by compound addition and measured for 3 to 48 hrs by EPR analysis. It is filed as functional. In short, it runs like this:
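Mtb H37Ra cultures were exposed to compound, rifampicin or moxifloxacin (2 x MIC), alongside untreated controls. Samples were measured by EPR at 3, 6, 24 and 48 h. Spectra were simulated and double-integrated (aN = 1.58 mT) and converted to absolute CMH radical concentration by calibration. Mean of at least three replicates ± SD; two-way ANOVA with Tukey test.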

For the molecule `O=C1C2=C(C(=O)c3c1cnc1ccccc31)C1CCC2C1` (stereo not given), the remaining at 0.5 h, 5 µM in data set [1] was determined as 76%; in data set [7], 100%. Also, the remaining at 0.25 h, 5 µM in data set [2] is 69%; in data set [4] it was 83%. For the same molecule, the negative-log IC50 (pIC50) is below 4.19 in data set [3], 6.92 in data set [8], 5.89 in data set [9] and below 4.19 in data set [11]. The Ratio entry in data set [5] is “>= 0.8”. Besides, the CC50 at 24 h in [6] worked out at 64.5 µM. This molecule also registered an MIC90 in data set [9] of 6.33 µM (≈ 1.74 µg/mL). Moreover, the remaining at 1 h, 5 µM in [10] is 94%.
With `O=C1C2=C(C(=O)c3c1cnc1c(F)cccc31)C1CCC2C1` (stereo not given), the remaining at 0.5 h, 5 µM in data set [1] came to 71%; in data set [7] it was 100%. In addition, the values for the remaining at 0.25 h, 5 µM in data set [2] and in [4] were 77% and 78%, respectively. In addition, the pIC50 in [3] is below 4.19; in [8] it was 7.00; in [9], 5.81; in data set [11] it was below 4.19. Besides, the Ratio result in data set [5] is “>= 0.8”. Besides, in [6], the CC50 at 24 h amounted to 85.5 µM. In addition, the MIC90 in data set [9] turned out to be 4.43 µM (≈ 1.3 µg/mL). For the same molecule, the “fold change (FC)” value in data set [12] is 2.85. For the same molecule, the remaining at 1 h, 5 µM in data set [10] was 100%.
